Test results published in article PMC2913166 (Molecular pharmaceutics, 2009).
Several values for one entry are separate records, joined by “and”; a condition that tells them apart may be missing. Equal values may be shown once. Entries after “also recorded” stand apart in the source; their conditions may differ. K(Me2NCp) = not defined here; CbOH = not defined here

Legend:
[1] = biological target: T1, recombinant human caspase-3 (Homo sapiens, UniProt P42574); experiment: Caspase-3 enzyme kinetics of the NIR substrates; type: biochemical
T1 sequence (P42574 29-175 limits assumed): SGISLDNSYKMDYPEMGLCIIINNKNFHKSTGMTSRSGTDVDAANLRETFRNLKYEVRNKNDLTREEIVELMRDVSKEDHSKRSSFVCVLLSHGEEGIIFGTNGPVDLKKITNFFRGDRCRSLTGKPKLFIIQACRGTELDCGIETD
T1 sequence (P42574 176-277 limits assumed): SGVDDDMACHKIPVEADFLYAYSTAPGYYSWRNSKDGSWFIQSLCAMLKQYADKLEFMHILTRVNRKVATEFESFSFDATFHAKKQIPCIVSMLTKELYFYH
Outline: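 Active sites were titrated with Ac-DEVD-pNA (2.5–50 μM, 25°C, absorbance […] nm). Substrate (0.5–100 μM; DMSO stock) hydrolysis was followed by NIR fluorescence (ex 785/em 805 nm) over time. Linear slope ÷ complete-hydrolysis fluorescence × [S] gave vo, fitted to Michaelis–Menten. kcat/KM was computed; ± SEM.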

[2] = Absorption and fluorescence spectroscopy, quantum yield; type: physicochemical; settings: for λabs max / λem max / Quantum yield: 20% DMSO in water; for λabs max / λem max: room temperature; for Quantum yield: relative to ICG in DMSO, QY=0.12
Outline: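 Test compounds dissolved in spectral-grade DMSO, diluted in 20% DMSO/water, and read at room temperature. Fluorescence was excited at 700 nm with 5 nm slits, keeping absorbance below 0.1. Molar absorptivity was averaged from three-point measurements at the absorption maximum. Quantum yield was taken relative to ICG in 100% DMSO. Probe in assay buffer was split: one half diluted with water to 1 mL, the other cleaved by caspase-3, then diluted likewise.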

[3] = Fluorescence lifetime measurement; type: physicochemical; settings: 20% DMSO/water, excitation 773 nm, detection 820 nm, room temperature
Outline: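 TCSPC used a 773 nm pulsed LED source at 1 MHz, with detection at 90°. Counts were binned at 6.88 ps/channel until the peak reached 10,000, on a 50 ns scale. Instrument response came from Rayleigh scatter of 0.03% Ludox-40. Decays in 20% DMSO/water were fitted to two exponentials, discarding components contributing <3%.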

[4] = dissolved in 100% DMSO; reference value used for comparison; cited from earlier work
A549 cells = type: cell-based, human; settings: 5 μM paclitaxel for 2 h; read out by fluorescence of 5
Outline: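 A549 cells were grown in Ham's F12K with 10% FBS and penicillin/streptomycin at 37°C, 5% CO2, seeded at 1×10^5/well in chamber slides overnight. Cells were loaded with 10 μM probe using GeneJuice in Opti-MEM for 24 h at 37°C. Paclitaxel was given for 2 h at 37°C, then three PBS washes. NIR confocal imaging (785 nm laser) read mean cytoplasmic intensity (Ex/Em 785/805–830) in 12 cells; mean ± SD, t-test.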

caspase-3 = settings: cited from earlier work; for Km: read-out: KM of standard substrate

## AcGK(Me2NCp)-DEVD-APK(CbOH)-NH2 ({Ac-Gly-K(Me2NCp)}-DEVDAPK(CbOH)-NH2; reading uncertain; also: printed as AcGK(Me2NCp)-DEVD-APK(CbOH)-NH2) [Compound 5]
[1]; 5 (0.5 to 100 μM) with caspase 3 (290 pM), 10 mM PIPES pH 7.4, 2 mM EDTA, 0.1% CHAPS, 5 mM DTT, triplicate, λex=785 nm, λem=805 nm, ± standard error of the mean, SEM
  kcat (turnover number): 1.02 ± 0.06 s⁻¹
[1]; assay buffer pH 7.4, recombinant human caspase-3
  Cleavage (hydrolysis) by caspase-3, in words: cleaved more readily than 4; also recorded: readily cleaved
[1]; caspase-3, computed from kcat and KM
  kcat/KM (catalytic efficiency): 68000 M⁻¹ s⁻¹
[1]; read-out: KM (Michaelis-Menten constant), 5 (0.5 to 100 μM) with caspase 3 (290 pM), 10 mM PIPES pH 7.4, 2 mM EDTA, 0.1% CHAPS, 5 mM DTT, triplicate, λex=785 nm, λem=805 nm, ± standard error of the mean, SEM
  Km: 15 ± 3 µM
[2]; 5 after enzymatic cleavage by caspase-3, diluted with water
  Ratio F760/F810 of emission after cleavage: 7.16
[2]
  λabs max: 759 nm and 790 nm
  λem max: 763 nm
  Quantum yield: <0.001

## CC1(C)C(/C=C/C=C/C=C/C=C2/N(CCC(=O)O)c3ccc4ccccc4c3C2(C)C)=[N+](CCC(=O)[O-])c2ccc3ccccc3c21 [Compound 2, cypate, reference compound]
[3]
  Lifetime: 0.25 ns
[2]
  λabs max: 783 nm
  λem max: 808 nm
  Quantum yield: 0.031

## CC1(C)C(/C=C/C=C/C=C/C=C2\N(CCCCS(=O)(=O)O)c3ccc4ccccc4c3C2(C)C)=[N+](CCCCS(=O)(=O)[O-])c2ccc3ccccc3c21 [ICG, indocyanine green]
[4]
  Fluorescence quantum yield of the standard: 0.12

## CC(=O)O[C@H]1C(=O)[C@@]2(C)[C@H]([C@H](OC(=O)c3ccccc3)[C@]3(O)C[C@H](OC(=O)[C@H](O)[C@@H](NC(=O)c4ccccc4)c4ccccc4)C(C)=C1C3(C)C)[C@]1(OC(C)=O)CO[C@@H]1C[C@@H]2O [paclitaxel]
A549 cells
  Activation of caspase-3 in A549 cells: sufficient to activate caspase-3

## Ac-DEVD-AMC
caspase-3
  kcat of standard substrate: 0.75 s⁻¹
  Km: 9.7 µM

## Ac-DEVD-pNA
caspase-3
  kcat of standard substrate: 2.4 s⁻¹
  Km: 11 µM
